Entries after “also recorded” stand apart in the source; their conditions may differ.

Assay [1] deals with T1, L. blandensis dGTPase (WT) (Leeuwenhoekiella blandensis, UniProt A3XHN1).
T1 sequence (A3XHN1 3-442): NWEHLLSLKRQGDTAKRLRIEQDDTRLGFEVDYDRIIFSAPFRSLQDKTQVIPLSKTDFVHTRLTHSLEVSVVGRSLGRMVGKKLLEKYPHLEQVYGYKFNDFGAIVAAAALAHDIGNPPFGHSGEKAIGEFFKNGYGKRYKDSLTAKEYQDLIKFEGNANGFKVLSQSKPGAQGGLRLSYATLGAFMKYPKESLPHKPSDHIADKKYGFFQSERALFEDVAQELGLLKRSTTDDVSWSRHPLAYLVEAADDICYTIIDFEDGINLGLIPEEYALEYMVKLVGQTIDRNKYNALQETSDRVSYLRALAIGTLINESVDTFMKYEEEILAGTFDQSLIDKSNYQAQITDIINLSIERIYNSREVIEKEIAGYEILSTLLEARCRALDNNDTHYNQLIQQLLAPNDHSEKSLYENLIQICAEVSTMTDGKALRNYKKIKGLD
Put plainly: Enzyme-coupled dGTPase activity assay, WT enzyme. The format is biochemical.

The target in assay [2] is T1, L. blandensis dGTPase (WT). The assay can be described thus: HPLC dGTPase activity assay, WT enzyme. The format is biochemical. As to conditions: mixture of eight standard dNTPs and NTPs, 1 mM each, 1 h.
The target of assay [3] is T2, L. blandensis dGTPase R28A (Leeuwenhoekiella blandensis, UniProt A3XHN1, R28A).
T2 sequence (A3XHN1 3-442 R28A): T1 sequence (A3XHN1 3-442)
Put plainly: Enzyme-coupled dGTPase activity assay, R28A mutant. Format: biochemical. As to conditions: dATP titration at 1 mM dGTP. In short, it runs like this: (§1)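 Variants of residues 3–442 were made by site-directed mutagenesis, expressed in E. coli BL21(DE3), and purified by Ni–NTA and size exclusion. dATP was serially diluted into buffer containing 1 mM dGTP (100 mM Tris pH 8, 5 mM MgCl2, 125 μM MnCl2, 5 mM phosphate). Reactions started with 1:1 addition of a 2× mix (~120 nM monomer, PNP, XOD). A297 was read at 25 °C, converted to v0/[E]t, and kcat,app versus dATP was Hill-fitted for K1/2.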

For assay [4], the system named is L. blandensis dGTPase R37A. Put plainly: Enzyme-coupled dGTPase activity assay, R37A mutant. Format: biochemical, Leeuwenhoekiella blandensis. As to conditions: dATP titration at 1 mM dGTP. In short, it runs like this:
as §1

Assay [5] addresses T3, L. blandensis dGTPase F40N (Leeuwenhoekiella blandensis, UniProt A3XHN1, F40N).
T3 sequence (A3XHN1 3-442 F40N): T1 sequence (A3XHN1 3-442)
Put plainly: Enzyme-coupled dGTPase activity assay, F40N mutant. The format is biochemical. The conditions noted are these: dATP titration at 1 mM dGTP. The method in brief:
as §1

Assay [6] addresses T4, L. blandensis dGTPase V74Q (Leeuwenhoekiella blandensis, UniProt A3XHN1, V74Q).
T4 sequence (A3XHN1 3-442 V74Q): T1 sequence (A3XHN1 3-442)
The assay can be described thus: Enzyme-coupled dGTPase activity assay, V74Q mutant. Format: biochemical. The method in brief: as §1

Assay [7] concerns the target Leeuwenhoekiella blandensis MED217 dGTPase (SAMHD1 homolog), wild type, residues 3 to 442 (Leeuwenhoekiella blandensis MED217). The assay can be described thus: cryo-EM structure.
Assay [8] has the same target. The assay can be described thus: crystal structure.

In general, EC50 refers to the concentration at which the effect is half-maximal. A higher EC50 goes with a need for much substance. `Nc1ncnc2c1ncn2[C@H]1C[C@H](O)[C@@H](COP(=O)(O)OP(=O)(O)OP(=O)(O)O)O1` [dATP]: the EC50 in assay [1] was 36 ± 3 µM; in assay [6], 180 ± 16 µM. Moreover, the “increase of dGTPase kcat by dATP” value in assay [1] (WT, 500 µM dATP versus dGTP-only) is listed as roughly 50%. The “fold activation of turnover rate by dATP” value is roughly 1.6 fold in assay [1] (WT, calculated with n^H = 2, dGTP concentration at saturation) and “more than threefold” in assay [1] (WT, calculated with n^H = 2, dGTP less than ~160 µM). The “n^H (Hill coefficient) of activation by dATP” value in assay [1] (WT, dATP titration at 1 mM dGTP) is reported as 1.3 ± 0.1. Also, the hydrolysis as substrate entry in assay [2] is recorded as “not used as a substrate”. The “activation by dATP” value in assay [3] was “eliminate activation by dATP; also recorded: not activated by dATP”; in assay [4] it was “eliminate activation by dATP; also recorded: not activated by dATP”; in assay [5], “eliminated allosteric activation by dATP”.
The term stoichiometry N denotes the number of molecules, sites or subunits per partner or assembly. Turning to “Leeuwenhoekiella blandensis MED217 dGTPase (SAMHD1 homolog), wild type, residues 3 to 442 (enzyme)”, the stoichiometry N in assay [7] and in assay [8] was 6 each time.
